Reference: ChEMBL document CHEMBL1208666, “Novel 6,8-dibromo-4(3H)quinazolinone derivatives of anti-bacterial and anti-fungal activities” (2010)
In brackets after ≈: the same amount, converted by molar mass. Activity calls are given as the source filed them. The calls are words filed in the database; no cut-off is given here.

Key:
Listeria monocytogenes [1] = assay: Antibacterial activity against Listeria monocytogenes after 24 hrs by agar streak dilution method; assay type: functional
Outline: (§1)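 Agar streak dilution on Mueller Hinton agar. Compound stock in DMSO was added in graded amounts to molten sterile agar at 40–50 °C. This was poured 3–4 mm deep and left to solidify. Bacterial suspension of about 10^5 cfu/ml was applied to the serially diluted plates. Plates were incubated at 37 °C for 24 h to read the MIC. Strains were food-poisoning isolates from animal byproducts.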

Candida albicans [2] = assay: Antifungal activity against Candida albicans at 100 ug/ml after 48 hrs by paper disc diffusion technique; assay type: functional; conditions: read-out: IZ
Outline: (§2)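 Paper disc diffusion on Sabouraud dextrose agar, autoclaved at 120 °C for 30 min. Medium at 40–50 °C was seeded at 1 ml/100 ml with a 10^5 cfu/ml fungal suspension matched to 0.9 McFarland. It was poured 3–4 mm deep, and compound discs in DMSO were applied. Plates were pre-incubated 1 h at room temperature, then 28 °C for 48 h. The inhibition zone was recorded.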

Bacillus cereus [3] = assay: Antibacterial activity against Bacillus cereus at 100 ug/ml after 24 hrs by paper disc diffusion technique; assay type: functional; conditions: read-out: IZ
Outline: (§3)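 Paper disc diffusion on Mueller Hinton agar, autoclaved at 120 °C for 30 min. Medium at 40–50 °C was seeded at 1 ml/100 ml with a 10^5 cfu/ml suspension matched to 0.9 McFarland. It was poured 3–4 mm deep, and discs with compound in DMSO were laid on it. Plates were pre-incubated 1 h at room temperature, then 37 °C for 24 h. The inhibition zone was measured.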

Salmonella typhimurium [4] = assay: Antibacterial activity against Salmonella Typhimurium after 24 hrs by agar streak dilution method; assay type: functional, Salmonella enterica subsp. enterica serovar Typhimurium; conditions: Salmonella enterica; outline: as §1
Aspergillus flavus [5] = assay: Antifungal activity against Aspergillus flavus after 48 hrs by agar streak dilution method; assay type: functional
Outline: (§4)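 Fungal MIC by agar streak dilution on Sabouraud dextrose agar. Compound stock in DMSO was added in graded amounts to molten sterile medium at 40–50 °C. This was poured 3–4 mm deep and left to solidify. Fungal suspension of about 10^5 cfu/ml was applied to the serially diluted plates. Plates were incubated at 37 °C for 48 h.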

Candida albicans [6] = assay: Antifungal activity against Candida albicans after 48 hrs by agar streak dilution method; assay type: functional; outline: as §4
Pseudomonas aeruginosa [7] = assay: Antibacterial activity against Pseudomonas aeruginosa at 100 ug/ml after 24 hrs by paper disc diffusion technique; assay type: functional; conditions: read-out: IZ; outline: as §3
Bacillus cereus [8] = assay: Antibacterial activity against Bacillus cereus after 24 hrs by agar streak dilution method; assay type: functional; outline: as §1
Salmonella typhimurium [9] = assay: Antibacterial activity against Salmonella Typhimurium at 100 ug/ml after 24 hrs by paper disc diffusion technique; assay type: functional, Salmonella enterica subsp. enterica serovar Typhimurium; conditions: Salmonella enterica, read-out: IZ; outline: as §3
Listeria monocytogenes [10] = assay: Antibacterial activity against Listeria monocytogenes at 100 ug/ml after 24 hrs by paper disc diffusion technique; assay type: functional; conditions: read-out: IZ; outline: as §3
Pseudomonas aeruginosa [11] = assay: Antibacterial activity against Pseudomonas aeruginosa after 24 hrs by agar streak dilution method; assay type: functional; outline: as §1
Escherichia coli [12] = assay: Antibacterial activity against Escherichia coli O157 after 24 hrs by agar streak dilution method; assay type: functional; conditions: O157, 24 h
Staphylococcus aureus [13] = assay: Antibacterial activity against Staphylococcus aureus at 100 ug/ml after 24 hrs by paper disc diffusion technique; assay type: functional; conditions: read-out: IZ; outline: as §3
Escherichia coli [14] = assay: Antibacterial activity against Escherichia coli O157 at 100 ug/ml after 24 hrs by paper disc diffusion technique; assay type: functional; conditions: O157, 24 h, read-out: IZ
Staphylococcus aureus [15] = assay: Antibacterial activity against Staphylococcus aureus after 24 hrs by agar streak dilution method; assay type: functional; outline: as §1
Aspergillus flavus [16] = assay: Antifungal activity against Aspergillus flavus at 100 ug/ml after 48 hrs by paper disc diffusion technique; assay type: functional; conditions: for zone of inhibition at 100 µg/mL: read-out: IZ; outline: as §2

SMILES | MIC (Listeria monocytogenes [1]) | zone of inhibition at 100 µg/mL (Candida albicans [2]) | zone of inhibition at 100 µg/mL (Bacillus cereus [3]) | MIC (Salmonella typhimurium [4]) | MIC (Aspergillus flavus [5]) | MIC (Candida albicans [6]) | zone of inhibition at 100 µg/mL (Pseudomonas aeruginosa [7]) | MIC (Bacillus cereus [8]) | zone of inhibition at 100 µg/mL (Salmonella typhimurium [9]) | zone of inhibition at 100 µg/mL (Listeria monocytogenes [10]) | MIC (Pseudomonas aeruginosa [11]) | MIC (Escherichia coli [12]) | zone of inhibition at 100 µg/mL (Staphylococcus aureus [13]) | zone of inhibition at 100 µg/mL (Escherichia coli [14]) | MIC (Staphylococcus aureus [15]) | zone of inhibition at 100 µg/mL (Aspergillus flavus [16]) | inhibition zone (IZ) (Aspergillus flavus [16])
Cc1ccc(C2SCC(=O)N2NC(=O)c2ccc(-n3c(-c4ccccc4)nc4c(Br)cc(Br)cc4c3=O)cc2)cc1 (stereo unspecified) | 50 µg/mL (≈ 72.4 µM) | 10 mm | 9 mm | 7 µg/mL (≈ 10.1 µM) | 12.5 µg/mL (≈ 18.1 µM) | 30 µg/mL (≈ 43.5 µM) | 16 mm | 50 µg/mL (≈ 72.4 µM) | 15 mm | 10 mm | 10.1 µg/mL (≈ 14.6 µM) | > 50 µg/mL | 10 mm | 9 mm | > 50 µg/mL | 16 mm | –
OC(Cn1cncn1)(Cn1cncn1)c1ccc(F)cc1F [FLUCONAZOLE] | – | 18 mm | – | – | 0.78 µg/mL (≈ 2.55 µM) | 1.56 µg/mL (≈ 5.09 µM) | – | – | – | – | – | – | – | – | – | 22 mm | –
O=C(N/N=C/c1ccco1)c1ccc(-n2c(-c3ccccc3)nc3c(Br)cc(Br)cc3c2=O)cc1 | > 50 µg/mL | 12 mm | 12 mm | 5 µg/mL (≈ 8.44 µM) | – | 25 µg/mL (≈ 42.2 µM) | 8 mm | 50 µg/mL (≈ 84.4 µM) | 16 mm | 11 mm | > 50 µg/mL | > 50 µg/mL | 13 mm | 9 mm | 20 µg/mL (≈ 33.8 µM) | – | inactive
O=C(NN1C(=O)c2ccccc2C1=O)c1ccc(-n2c(-c3ccccc3)nc3c(Br)cc(Br)cc3c2=O)cc1 | > 50 µg/mL | 9 mm | 16 mm | > 50 µg/mL | 0.39 µg/mL (≈ 0.605 µM) | 50 µg/mL (≈ 77.6 µM) | 11 mm | 5.5 µg/mL (≈ 8.54 µM) | 11 mm | 10 mm | > 50 µg/mL | 50 µg/mL (≈ 77.6 µM) | 10 mm | 11 mm | > 50 µg/mL | 25 mm | –
CC1=NN(C(=O)c2ccc(-n3c(-c4ccccc4)nc4c(Br)cc(Br)cc4c3=O)cc2)C(=O)C1 | 6 µg/mL (≈ 10.3 µM) | 9 mm | 11 mm | 30 µg/mL (≈ 51.7 µM) | 2.5 µg/mL (≈ 4.31 µM) | 50 µg/mL (≈ 86.2 µM) | 12 mm | > 50 µg/mL | 14 mm | 16 mm | 50 µg/mL (≈ 86.2 µM) | – | 11 mm | – | 40 µg/mL (≈ 68.9 µM) | 20 mm | –
Cc1nnc(-c2ccc(-n3c(-c4ccccc4)nc4c(Br)cc(Br)cc4c3=O)cc2)o1 | 12.5 µg/mL (≈ 23.2 µM) | 11 mm | 17 mm | 50 µg/mL (≈ 92.9 µM) | 9.5 µg/mL (≈ 17.7 µM) | 25 µg/mL (≈ 46.5 µM) | 12 mm | 1.56 µg/mL (≈ 2.9 µM) | 12 mm | 15 mm | 50 µg/mL (≈ 92.9 µM) | 25 µg/mL (≈ 46.5 µM) | 15 mm | 14 mm | 12.5 µg/mL (≈ 23.2 µM) | 18 mm | –
